The values below come from ChEMBL document CHEMBL1143599, “Design, synthesis, and antiviral activity of adenosine 5'-phosphonate analogues as chain terminators against hepatitis C virus” (J Med Chem, 2005).

Assay type in all cases: functional
In data set [1] the target is RNA-directed RNA polymerase (Hepacivirus hominis) (UniProt O39930). The experiment in a line: Ratio of steady state kinetic constant and incorporation efficiency for Hepatitis C Virus NS5BRdRp. A digest of the protocol:
(§1)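 HCV NS5B, C-terminal His-tag with 21-residue truncation, 1 µM. Template 5′-AAAAAAAUGC-3′ and [5′-33P]GpC primer each at 20 µM. Buffer 50 mM HEPES pH 7.3, 10 mM DTT, 5 mM MgCl2; 15 min at 30 °C. Substrate varied from Km/2 to 10Km; EDTA quench, denaturing urea-PAGE. Initial velocities fitted to Michaelis-Menten for Km and Vmax; efficiency taken as Vmax/Km.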

In data set [2] the test system is Nc1ncnc2c1ncn2[C@@H]1O[C@H](COP(=O)(O)OP(=O)(O)OP(=O)(O)O)[C@@H](O)[C@H]1O. The experiment in a line: Steady-state kinetic constant for Hepatitis C Virus NS5BRdRp. To be noted: Hepacivirus hominis. A digest of the protocol: as §1
Data set [3] has the same test system. The data set can be described thus: Incorporation efficiency for Hepatitis C Virus NS5BRdRp. The note with it: Hepacivirus hominis. A digest of the protocol:
as §1

In the case of `Nc1ncnc2c1ncn2[C@@H]1O[C@H](COP(=O)(O)OP(=O)(O)OP(=O)(O)O)[C@@H](O)[C@H]1O`, the Ratio in data set [1] came to 0.0017. Same read-out and setting: under `Nc1ncnc2c1ncn2[C@@H]1O[C@H](OCP(=O)(O)OP(=O)(O)OP(=O)(O)O)[C@@H](O)[C@H]1O` stands 1.2e-05. As for “RNA-directed RNA polymerase (Hepacivirus hominis), O39930”, the Km in data set [2] amounted to 133 µM. Also, in data set [3], the Vmax worked out at 0.23 µM/min. On to `Nc1ncnc2c1ncn2[C@@H]1O[C@H](CCP(=O)(O)OP(=O)(O)OP(=O)(O)O)[C@@H](O)[C@H]1O`, for which, in data set [1], the Ratio stood at 0.00019.
